Calls of active or inactive are those of the source. Unless noted, the rule behind the calls is not given here.
How the values were obtained:
[1] = biological target: T1, tRNA (guanine-N(1)-)-methyltransferase (Pseudomonas aeruginosa (strain ATCC 15692 / DSM 22644 / CIP 104116 / JCM14847 / LMG 12228 / 1C / PRS 101 / PAO1)) (UniProt Q9HXQ1); test: Binding affinity to Pseudomonas aeruginosa tRNA (guanine(37)-N1)-methyltransferase (Leu5 to Asp25 residues) expressed in Escherichia coli BL21 (DE3) Rosetta T1R cells assessed as thermal stabilization of protein by measuring change in melting temperature at 0.1 mM by SYPRO orange based thermal shift assay
T1 sequence (whole entry): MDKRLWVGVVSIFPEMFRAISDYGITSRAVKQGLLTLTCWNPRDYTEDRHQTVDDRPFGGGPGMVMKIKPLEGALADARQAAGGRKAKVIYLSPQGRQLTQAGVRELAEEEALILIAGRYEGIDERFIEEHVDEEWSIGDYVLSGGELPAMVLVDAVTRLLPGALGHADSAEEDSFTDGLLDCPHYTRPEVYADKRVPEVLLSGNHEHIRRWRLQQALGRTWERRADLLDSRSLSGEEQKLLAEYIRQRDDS
Outline: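 Thermal shift: 4 μM TrmD with 5× SYPRO Orange and ligand in 50 mM Tris-HCl pH 8, 150 mM NaCl, 1 mM MgCl2, 1 mM DTT, 0.05% Tween-20. Buffer-only control. Heated from 25 to 95 °C in a real-time PCR instrument, and Tm taken as the unfolding midpoint. Ligand levels: SAH 2 mM, inhibitors 0.1 mM.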

[2] = biological target: T1, tRNA (guanine-N(1)-)-methyltransferase (Pseudomonas aeruginosa (strain ATCC 15692 / DSM 22644 / CIP 104116 / JCM14847 / LMG 12228 / 1C / PRS 101 / PAO1)); test: Inhibition of Pseudomonas aeruginosa tRNA (guanine(37)-N1)-methyltransferase (Leu5 to Asp25 residues) expressed in Escherichia coli BL21 (DE3) Rosetta T1R cells assessed as reduction in S-adenosyl-L-homocysteine production up to 50 uM preincubated for 15 mins followed by 1.5 uM of tRNALeu(CAG) substrate and SAM addition and measured after 45 mins by MTase-Glo assay
Outline: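 MTase-Glo luminescence assay. 8 nM TrmD preincubated 15 min at ambient temperature with serially diluted inhibitor (0–500 μM) in 50 mM Tris-HCl pH 8.0, 80 mM NaCl, 1 mM MgCl2, 0.5 mM DTT, 0.01% Triton X-100. Reaction with 2 μM SAM and tRNALeu(CAG), 45 min at 37 °C. Detection 30 min in the dark, SAH read against a standard curve. IC50 by nonlinear regression. Two independent experiments in duplicate.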

Erythrocyte = test: Hemolytic activity in human RBC at 100 uM measured after 1 hr; assay type: ADME, cell-based
Outline: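 Fresh human RBCs were PBS-washed and resuspended to OD600 24, then mixed 1:1 by volume with compound serially diluted in PBS. Incubated 1 h at 37 °C without shaking and centrifuged at 1000g for 15 min. Triton X-100 served as positive control. Run in triplicate.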

For `CCCCCCCCNCc1ccc(CNC(=O)c2csc3ncnc(OCCCCCC)c23)cc1`, the ΔTm [1] was 1 to 2 °C and the inhibition [2] was “inactive”.
`CCCCCCCCNCc1ccc(CNC(=O)c2csc3ncnc(OCCC)c23)cc1` was tested, and the ΔTm [1] was 1 to 2 °C and the inhibition [2] was “inactive”.
With `COc1ncnc2scc(C(=O)NCc3ccc(CN4CCOCC4)cc3)c12` the ΔTm [1] was 1 to 2 °C, the Activity (Erythrocyte) was “Non-Toxic” and the inhibition [2] was “inactive”.
For `COc1ncnc2scc(C(=O)NCc3ccc(CNCc4ccccc4)cc3)c12`, the ΔTm [1] was 1 to 2 °C, the Activity (Erythrocyte) was “Non-Toxic” and the inhibition [2] was “inactive”.
`CCCCCCOc1ncnc2scc(C(=O)NCc3ccc(CNCc4ccccc4)cc3)c12` was tested, and the ΔTm [1] was 1 to 2 °C and the inhibition [2] was “inactive”.
